Test [1] has as its system Geobacillus stearothermophilus. Nature of the test: Inhibition of Bacillus stearothermophilus alpha-D-glucosidase at 1 mg/ml after 10 to 20 mins. An outline of the steps:
(§1)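 Enzyme was pre-incubated with test solution at 1 mg/ml, or dH2O for controls, for 10–20 min at 27 °C. Substrate was added and incubation continued for the same time at 27 °C. The reaction was stopped with glycine solution and read at 405 nm. Each sample and control ran in three wells at the enzyme's optimal pH. Values are % inhibition.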

In test [2] the target is T1, Beta-galactosidase (Bos taurus) (UniProt Q58D55).
T1 sequence (whole entry): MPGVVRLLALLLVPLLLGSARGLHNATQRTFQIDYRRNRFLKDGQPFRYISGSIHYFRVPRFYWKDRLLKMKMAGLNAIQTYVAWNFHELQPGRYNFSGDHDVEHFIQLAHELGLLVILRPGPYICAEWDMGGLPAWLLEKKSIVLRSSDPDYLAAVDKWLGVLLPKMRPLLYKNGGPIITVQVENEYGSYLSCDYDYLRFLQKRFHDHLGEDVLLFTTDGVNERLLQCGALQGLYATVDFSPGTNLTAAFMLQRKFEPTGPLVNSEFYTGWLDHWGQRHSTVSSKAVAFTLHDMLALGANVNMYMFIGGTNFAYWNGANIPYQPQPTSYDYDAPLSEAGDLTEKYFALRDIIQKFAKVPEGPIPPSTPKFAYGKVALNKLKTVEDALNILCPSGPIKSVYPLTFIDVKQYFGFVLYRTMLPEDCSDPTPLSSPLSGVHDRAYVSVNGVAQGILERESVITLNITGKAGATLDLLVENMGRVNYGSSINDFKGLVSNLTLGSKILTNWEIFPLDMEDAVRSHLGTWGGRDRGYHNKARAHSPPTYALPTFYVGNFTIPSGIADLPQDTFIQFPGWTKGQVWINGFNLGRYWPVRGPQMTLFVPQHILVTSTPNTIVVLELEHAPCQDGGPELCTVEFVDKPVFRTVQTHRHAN
Nature of the test: Inhibition of bovine kidney beta-D-galactosidase at 1 mg/ml after 10 to 20 mins. An outline of the steps: as §1

A further test concerns Penicillium decumbens. Nature of the test: Inhibition of Penicillium decumbens naringinase at 1 mg/ml after 10 to 20 mins. The method, boiled down:
as §1

In a further test the test system is Oryza sativa. Nature of the test: Inhibition of rice alpha-D-glucosidase at 1 mg/ml after 10 to 20 mins. The method, boiled down: as §1
The species entered for another test is Bos taurus. Nature of the test: Inhibition of bovine kidney N-acetyl-beta-D-glucosaminidase at 1 mg/ml after 10 to 20 mins. An outline of the steps: as §1
For another test, the system named is Prunus. Nature of the test: Inhibition of almond beta-D-glucosidase at 1 mg/ml after 10 to 20 mins. An outline of the steps:
as §1

Test [3] concerns the target Alpha-galactosidase (Coffea arabica) (UniProt Q42656). Nature of the test: Inhibition of green coffee beans alpha-D-galactosidase at 1 mg/ml after 10 to 20 mins. The method, boiled down: as §1
For the next test, the system named is Saccharomyces cerevisiae. Nature of the test: Inhibition of Saccharomyces cerevisiae alpha-D-glucosidase at 1 mg/ml after 10 to 20 mins. An outline of the steps: as §1
The next test relates to Cellulomonas fimi. Nature of the test: Inhibition of Cellulomonas fimi beta-D-mannosidase at 1 mg/ml after 10 to 20 mins. An outline of the steps:
as §1

The subject of the next test is Canavalia ensiformis. Nature of the test: Inhibition of jack bean alpha-D-mannosidase at 1 mg/ml after 10 to 20 mins. An outline of the steps:
as §1

Each structure is given as a SMILES string. Activity calls are given as the source filed them. The rule behind the calls is not given here.

As usually defined, the inhibition is the relative decrease from the control value, in per cent.

Sequence of Alpha-galactosidase (Coffea arabica) (Q42656 16-378 limits assumed): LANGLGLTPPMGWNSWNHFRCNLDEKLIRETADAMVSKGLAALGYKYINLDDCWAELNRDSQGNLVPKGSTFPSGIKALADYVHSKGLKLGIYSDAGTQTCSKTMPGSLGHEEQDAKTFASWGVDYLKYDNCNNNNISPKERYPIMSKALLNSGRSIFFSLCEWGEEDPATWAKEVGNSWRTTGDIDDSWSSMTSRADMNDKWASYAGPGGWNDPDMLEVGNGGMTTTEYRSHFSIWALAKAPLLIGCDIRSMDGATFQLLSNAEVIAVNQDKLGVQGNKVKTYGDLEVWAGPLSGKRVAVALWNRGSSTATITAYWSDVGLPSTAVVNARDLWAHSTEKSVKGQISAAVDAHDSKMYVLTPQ

As to `COC(=O)C(Cc1ccccc1)N1C[C@@H](CO)O[C@H](OC)C1` (stereo partly drawn), the inhibition entry (in [1]; with Penicillium decumbens; in the test on Oryza sativa; in the test filed under Bos taurus; with Prunus; in [3]) was “inactive” each time. Moreover, the inhibition result with Saccharomyces cerevisiae and with Cellulomonas fimi was “inactive” in each case. Besides, the inhibition in test [2] stood at 5%.

In the case of `CO[C@H]1O[C@H](CO)CNC[C@H]1O`, the inhibition in test [1] came out at 8%; in [2], 16%; in the test filed under Bos taurus it was 9%; in test [3], 6%. For the same molecule, the inhibition entry in the test with Penicillium decumbens, in the test on Oryza sativa, in the test on Prunus, in the test on Canavalia ensiformis, in the test with Saccharomyces cerevisiae and in the test on Cellulomonas fimi was “inactive” each time.

Regarding `COC(=O)CN1C[C@@H](CO)O[C@H](OC)C1`, the inhibition entry (in test [1]; with Penicillium decumbens; in the test on Oryza sativa; in the test filed under Bos taurus; in the test with Prunus; with Canavalia ensiformis) was “inactive” throughout. Also, the inhibition entry (in [3]; in the test with Saccharomyces cerevisiae; in the test on Cellulomonas fimi) was “inactive” throughout. The same molecule gave an inhibition in test [2] of 36%.

On to `CCCCN1C[C@@H](CO)O[C@H](OC)[C@H](O)C1`, for which the inhibition result (in test [1]; in the test on Penicillium decumbens; with Oryza sativa; with Prunus; in the test with Canavalia ensiformis; in test [3]) was “inactive” in each case. Also, in the test with Cellulomonas fimi, the inhibition entry is “inactive”. Besides, the figures for the inhibition (in test [2]; in the test filed under Bos taurus; in the test on Saccharomyces cerevisiae) were 23%, 32% and 8%, respectively.

On to `COC(=O)C(Cc1ccc(O)cc1)N1C[C@@H](CO)O[C@H](OC)[C@H](O)C1` (stereo partly drawn), for which the inhibition entry (in test [1]; in test [2]; with Penicillium decumbens; in the test on Oryza sativa; in the test listed under Bos taurus; in the test with Prunus) was “inactive” each time. The inhibition entry (with Canavalia ensiformis; in test [3]; in the test on Saccharomyces cerevisiae; in the test with Cellulomonas fimi) was “inactive” throughout.

`CCCN1C[C@@H](CO)O[C@H](OC)[C@H](O)C1`: the inhibition result (in [1]; with Penicillium decumbens; with Oryza sativa; in the test with Prunus; in the test on Canavalia ensiformis; in test [3]) was “inactive” in each case. Besides, the inhibition result in the test on Cellulomonas fimi was “inactive”. The inhibition in test [2] turned out to be 32%; in the test filed under Bos taurus it was 25%; in the test with Saccharomyces cerevisiae it was 10%.

Turning to `COC(=O)CN1C[C@@H](CO)O[C@H](OC)[C@H](O)C1`, the inhibition entry (in test [1]; in test [2]; with Penicillium decumbens; in the test on Oryza sativa; with Prunus; with Canavalia ensiformis) was “inactive” throughout. The inhibition result (in [3]; in the test with Saccharomyces cerevisiae; with Cellulomonas fimi) was “inactive” throughout.

Regarding `CO[C@H]1O[C@H](CN2C[C@@H](CO)O[C@H](OC)[C@H](O)C2)[C@@H](OCc2ccccc2)[C@H](OCc2ccccc2)[C@H]1OCc1ccccc1`, the inhibition entry (in test [1]; in test [2]; with Penicillium decumbens; in the test on Oryza sativa; in the test filed under Bos taurus; in the test on Prunus) was “inactive” in each case. In addition, the inhibition entry (in the test on Canavalia ensiformis; in test [3]; with Saccharomyces cerevisiae; in the test on Cellulomonas fimi) was “inactive” each time.

Take `COC(=O)C(C)N1C[C@@H](CO)O[C@H](OC)[C@H](O)C1` (stereo partly drawn): the inhibition entry (in [1]; in test [2]; in the test on Penicillium decumbens; with Oryza sativa; in the test filed under Bos taurus; in the test with Prunus) was “inactive” each time. Further, the inhibition result (with Canavalia ensiformis; in test [3]; in the test with Saccharomyces cerevisiae; with Cellulomonas fimi) was “inactive” throughout.

`COC(=O)C(Cc1ccccc1)N1C[C@@H](CO)O[C@H](OC)[C@H](O)C1` (stereo partly drawn): the inhibition result (in [1]; in test [2]; with Penicillium decumbens; in the test on Oryza sativa; in the test listed under Bos taurus; in the test on Prunus) was “inactive” in each case. The inhibition result (with Canavalia ensiformis; in test [3]; in the test with Saccharomyces cerevisiae; with Cellulomonas fimi) was “inactive” in each case.

Regarding `COC(=O)C(Cc1ccc(O)cc1)N1C[C@@H](CO)O[C@H](OC)C1` (stereo partly drawn), the inhibition entry (in [1]; in the test on Penicillium decumbens; in the test with Oryza sativa; in the test listed under Bos taurus; with Prunus; in test [3]) was “inactive” throughout. For the same molecule, the inhibition entry in the test on Saccharomyces cerevisiae and with Cellulomonas fimi was “inactive” each time. Further, the inhibition in test [2] was 12%.

Turning to `CO[C@@H]1CN(C[C@H]2O[C@H](OC)[C@H](O)[C@@H](O)[C@@H]2O)C[C@@H](CO)O1`, the inhibition was found to be 66% in test [1]; 50% in test [2]; 11% with Penicillium decumbens; 11% in the test filed under Bos taurus; 28% with Prunus; 31% in [3]. Besides, the inhibition came out at 77% in the test on Saccharomyces cerevisiae and 33% in the test on Cellulomonas fimi. Moreover, the inhibition result in the test with Oryza sativa and in the test with Canavalia ensiformis was “inactive” in each case.

As for `CO[C@H]1O[C@H](CO)CN(O)C[C@H]1O`, the inhibition result (in test [1]; in test [2]; in the test on Penicillium decumbens; in the test with Oryza sativa; with Prunus; with Canavalia ensiformis) was “inactive” throughout. Also, the inhibition result (in test [3]; with Saccharomyces cerevisiae; in the test with Cellulomonas fimi) was “inactive” in each case.

Turning to `COC(=O)C(C)N1C[C@@H](CO)O[C@H](OC)C1` (stereo partly drawn), the inhibition entry (in [1]; with Penicillium decumbens; in the test on Oryza sativa; in the test listed under Bos taurus; with Prunus; in test [3]) was “inactive” throughout. Also, the inhibition result in the test on Saccharomyces cerevisiae and with Cellulomonas fimi was “inactive” each time. The same molecule gave an inhibition in test [2] of 14%.

Regarding `CCCCCCCCN1C[C@@H](CO)O[C@H](OC)[C@H](O)C1`, the inhibition entry (in test [1]; in test [2]; with Penicillium decumbens; in the test with Oryza sativa; in the test on Prunus; in the test on Canavalia ensiformis) was “inactive” throughout. The inhibition result (in [3]; in the test on Saccharomyces cerevisiae; with Cellulomonas fimi) was “inactive” throughout.

As to `CO[C@H]1O[C@H](CO)CN(Cc2ccccc2)C[C@H]1O`, the inhibition result (in test [1]; in [2]; with Penicillium decumbens; with Oryza sativa; with Prunus; in the test on Canavalia ensiformis) was “inactive” in each case. The inhibition result (in test [3]; in the test on Saccharomyces cerevisiae; in the test with Cellulomonas fimi) was “inactive” in each case.

These data come from ChEMBL document CHEMBL1821567, “Synthesis and glycosidase inhibitory profiles of functionalised morpholines and oxazepanes” (Bioorg Med Chem, 2011).
